The text below walks through data of ChEMBL document CHEMBL1128200, “(R)-(+)-N-[3-[5-[(4-fluorophenyl)methyl]-2-thienyl]-1-methyl- 2-propynyl]-N-hydroxyurea (ABT-761), a second-generation 5-lipoxygenase inhibitor” (J Med Chem, 1995).

One data set deals with Monkey. The following applies: Cercopithecidae; Liver.
Data set [1] addresses T1, Polyunsaturated fatty acid 5-lipoxygenase (Homo sapiens, UniProt P09917).
T1 sequence (P09917 whole entry): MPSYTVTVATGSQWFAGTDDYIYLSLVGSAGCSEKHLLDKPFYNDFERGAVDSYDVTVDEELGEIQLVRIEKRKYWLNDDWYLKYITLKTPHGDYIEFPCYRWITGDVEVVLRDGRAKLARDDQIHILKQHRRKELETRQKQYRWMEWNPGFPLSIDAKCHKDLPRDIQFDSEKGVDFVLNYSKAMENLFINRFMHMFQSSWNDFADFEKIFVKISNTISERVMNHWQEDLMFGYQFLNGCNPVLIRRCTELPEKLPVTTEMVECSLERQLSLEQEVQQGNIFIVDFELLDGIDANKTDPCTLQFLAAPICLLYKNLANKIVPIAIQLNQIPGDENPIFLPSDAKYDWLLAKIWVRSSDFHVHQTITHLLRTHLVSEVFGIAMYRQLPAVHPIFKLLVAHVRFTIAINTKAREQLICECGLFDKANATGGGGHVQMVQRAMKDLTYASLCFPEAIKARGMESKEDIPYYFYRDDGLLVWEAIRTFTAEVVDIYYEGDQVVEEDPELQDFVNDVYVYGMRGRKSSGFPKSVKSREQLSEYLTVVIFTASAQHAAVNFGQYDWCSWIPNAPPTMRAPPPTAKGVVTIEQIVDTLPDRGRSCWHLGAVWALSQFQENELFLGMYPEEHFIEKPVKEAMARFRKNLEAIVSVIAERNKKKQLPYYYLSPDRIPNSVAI
The experiment in a line: (§1) 5-lipoxygenase Inhibitory activity was measured by enzyme immunoassay using human whole blood stimulated with calcium ionophore (A23187) and LTB4 (leukotriene B4). The data set is classed as tissue-based. The method, boiled down: (§2)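 Heparinized human blood (20 USP units/mL) preincubated with drug or vehicle 15 min at 37 °C, then stimulated with calcium ionophore A23187; LTB4 in extracts quantified by EIA. IC50 estimated by linear regression; means of at least duplicate, mostly triplicate determinations.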

In the next data set the test system is Rattus norvegicus. The experiment in a line: Compound was evaluated in vivo for the rat anaphylaxis leukotriene formation at an oral dose of 30 umol/kg. The format is functional. The method, boiled down:
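Male Sprague-Dawley rats passively sensitized ip with rabbit anti-BSA antiserum; 3 h later challenged ip with 4 mg BSA in PBS. Drug given by oral gavage 1 h before challenge; killed 15 min post-challenge, peritoneal fluid collected, methanol-extracted, LTE4 measured by EIA. 8 rats/group; percent inhibition versus control group mean.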

The target in data set [2] is T2, Polyunsaturated fatty acid 5-lipoxygenase (Homo sapiens) (UniProt P09917).
T2 sequence (whole entry): T1 sequence (P09917 whole entry)
The description is as §1. The following applies: concentration not given here. The format is tissue-based. In short, it runs like this:
as §2

A short description of data set [3]: Oral bioavailability in rat. The format is ADME, organism-based. The following applies: in vivo.
Data set [4] is described as follows: Oral bioavailability was determined in dog. The format is ADME, organism-based, Canis lupus familiaris. The following applies: in vivo.
Data set [5] in a line: Oral bioavailability was determined in mouse. The format is ADME, organism-based. The following applies: in vivo.
A short description of data set [6]: Oral bioavailability was determined in guinea pig. The format is ADME, organism-based, Cavia porcellus. Conditions: in vivo.
Data set [7] can be described thus: Oral bioavailability was determined in cynomolgus monkey. The format is ADME, organism-based, Macaca fascicularis. The following applies: in vivo.

Regarding `CC(/C=C\c1ccc(Oc2ccc(F)cc2)o1)N(O)C(N)=O` (configuration not stated), the GT rate with Monkey came out at 2.4.
For the molecule `C[C@H](C#Cc1ccc(Oc2ccc(F)cc2)o1)N(O)C(N)=O`, in data set [1], the IC50 (commonly the concentration that inhibits the measured activity by half) was determined as 80 nM. Further, the GT rate with Monkey amounted to 0.01. Further, in the data set with Rattus norvegicus, the ED50 (in general, the dose that gives a 50% effect, or the effect in half of the subjects) turned out to be 1.4 mg/kg.
Take `NC(=O)N(O)CC#Cc1ccc(Cc2ccc(F)cc2)s1`: the IC50 in [1] stood at 70 nM. The GT rate in the data set with Monkey worked out at 0.05. In addition, in the data set on Rattus norvegicus, the inhibition in vivo (commonly the drop in the measured response relative to a control, in per cent) at 30 µmol/kg was found to be 78%.
For the molecule `CC(c1ccc(Oc2ccc(F)cc2)o1)N(O)C(N)=O` (configuration not stated), in [2], the inhibition (usually how much of the control response was suppressed) came out at 58%. The molecule also showed a GT rate with Monkey of 0.31. The inhibition in vivo at 30 µmol/kg in the data set on Rattus norvegicus turned out to be 0%.
For `CC(C#Cc1ccc(Cc2ccc(F)cc2)s1)N(O)C(N)=O` (configuration not stated), in data set [1], the IC50 is 200 nM. Besides, the median effective dose (ED50) in the data set on Rattus norvegicus was found to be 5.6 mg/kg.
On the same counts, the results for `C[C@@H](C#Cc1ccc(Cc2ccc(F)cc2)s1)N(O)C(N)=O` are 200 nM and 2.1 mg/kg.
`C[C@H](C#Cc1ccc(Cc2ccc(F)cc2)s1)N(O)C(N)=O` [ATRELEUTON]: the bioavailability (as a rule, dose-corrected exposure relative to a reference, in per cent) in data set [3] was 60%; in [4], 95%; in data set [5], 100%; in data set [6], 90%; in [7], 90%. Moreover, in the data set on Rattus norvegicus, the ED50 is 2.8 mg/kg.
As to `NC(=O)N(O)CC#Cc1ccc(Oc2ccc(F)cc2)o1`, in data set [1], the IC50 amounted to 60 nM. Also, the GT rate with Monkey turned out to be 0.03. In the data set on Rattus norvegicus, this molecule displayed an inhibition in vivo at 30 µmol/kg of 70%.
In turn, `CC(/C=C/c1ccc(Oc2ccc(F)cc2)o1)N(O)C(N)=O` (configuration not stated) registered a GT rate with Monkey of 0.07.
`CC(c1cc2ccccc2s1)N(O)C(N)=O` (configuration not stated) [ZILEUTON] came in with a GT rate in the data set with Monkey of 0.12. In the data set on Rattus norvegicus, this molecule displayed an ED50 of 4.4 mg/kg.
In the case of `C[C@@H](C#Cc1ccc(Oc2ccc(F)cc2)o1)N(O)C(N)=O`, the IC50 in [1] was 50 nM. The molecule also came in with a GT rate in the data set with Monkey of 0.05. The molecule also gave a median effective dose (ED50) in the data set on Rattus norvegicus of 1.5 mg/kg.
On to `CC(C#Cc1ccc(Oc2ccc(F)cc2)o1)N(O)C(N)=O` (configuration not stated), for which, in [1], the IC50 turned out to be 80 nM. This molecule registered a GT rate in the data set on Monkey of 0.02. This molecule showed an ED50 with Rattus norvegicus of 1.2 mg/kg.
